Reference: ChEMBL document CHEMBL6134793, “Synthesis and structure-activity study of the antimicrobial lipopeptide brevibacillin” (RSC Med Chem, 2024)
≈ marks a conversion by molar mass, not a printed value.

What was measured:
Pseudomonas aeruginosa [1] = test: Antimicrobial activity against Pseudomonas aeruginosa ATCC […] assessed as diameter of growth inhibition at 128 ug/ml by radial diffusion assay; format: functional; settings: dose 128 µg/ml
In short: (§1)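 Agar well diffusion. Overnight cultures inoculated at 1% into 0.75% soft agar (TSB for S. aureus, LB for P. aeruginosa). Each well received 80 μL of peptide at 128 μg mL−1 in water with 10% DMSO; 10% DMSO served as negative control. Inhibition zone diameter scored after strain-specific incubation.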

[2] = Cytotoxicity against human Caco-2 cells assessed as inhibition of cell viability incubated for 48 hrs by Cell Titer GLO assay; format: toxicity, cell-based
In short: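 Caco-2 cells in DMEM with 10% FCS, seeded 25 000 per well, adhered overnight, then given peptide at 2–256 μg mL−1 in complete medium for 48 h at 37 °C, 5% CO2. Controls: cisplatin 125 μM; 0.1% DMSO medium. Viability by ATP luminescence (CellTiter-Glo) versus untreated cells; IC50 from dose–response; mean ± SEM of at least three independent experiments.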

Escherichia coli = test: Antimicrobial activity against Escherichia coli ATCC 25922 assessed as growth inhibition by microdilution assay; format: functional
In short: (§2)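 Twofold serial microdilution of peptide (stocks 2 mg mL−1, diluted to 512 μg mL−1 in water with 10% DMSO) in strain medium, about 1 × 10^4 cfu per well. Media: TSB 20 h 37 °C (S. aureus, L. monocytogenes, B. subtilis, E. faecalis); LB 20 h 37 °C (P. aeruginosa, S. enterica, E. coli); Brucella 48 h 37 °C (C. coli). A595 read; MIC = lowest concentration with no visible growth; triplicate.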

Bacillus subtilis = test: Antimicrobial activity against Bacillus subtilis ATCC 23957 assessed as growth inhibition by microdilution assay; format: functional; in short: as §2
Pseudomonas aeruginosa [3] = test: Antimicrobial activity against Pseudomonas aeruginosa ATCC […] assessed as growth inhibition by microdilution assay; format: functional; in short: as §2
[4] = Antimicrobial activity against Salmonella enterica serovar Newport ATCC 6962 assessed as growth inhibition by microdilution assay; format: functional, Salmonella enterica subsp. enterica serovar Newport; in short: as §2
Clostridium perfringens = test: Antimicrobial activity against Clostridium perfringens ATCC 3628 assessed as growth inhibition by microdilution assay; format: functional
In short: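 Broth microdilution: twofold serial peptide dilutions in reinforced clostridial medium (RCM), seeded with about 1 × 10^4 cfu per well, incubated 20 h at 37 °C. Working solution 512 μg mL−1 made from a 2 mg mL−1 stock in water with 10% DMSO. Growth read as absorbance at 595 nm. MIC taken as the lowest concentration giving complete inhibition of visible growth; run in triplicate.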

Listeria monocytogenes = test: Antimicrobial activity against Listeria monocytogenes ATCC 19111 assessed as growth inhibition by microdilution assay; format: functional; in short: as §2
[5] = Hemolytic activity in human erythrocytes at 128 ug/ml measured after 1 hr by absorbance based assay relative to control; format: toxicity, cell-based, Erythrocyte; settings: at 128 µg/mL, read-out: Activity
In short: (§3)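 Washed human donor erythrocytes at 1% hematocrit in PBS pH 7.4 exposed to twofold peptide dilutions (final 2–256 μg mL−1, up to 1% DMSO) for 1 h at 37 °C. After centrifugation, supernatant A405 read. % hemolysis relative to PBS (0%) and 1% Triton X-100 (100%). Triplicate; mean ± SEM.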

Campylobacter coli = test: Antimicrobial activity against Campylobacter coli ATCC 33559 assessed as growth inhibition by microdilution assay; format: functional; in short: as §2
Enterococcus faecalis = test: Antimicrobial activity against Enterococcus faecalis ATCC 29212 assessed as growth inhibition by microdilution assay; format: functional; in short: as §2
Staphylococcus aureus [6] = test: Antimicrobial activity against Staphylococcus aureus ATCC 6538 assessed as growth inhibition by microdilution assay; format: functional; in short: as §2
Staphylococcus aureus [7] = test: Antimicrobial activity against Staphylococcus aureus ATCC 6538 assessed as diameter of growth inhibition at 128 ug/ml by radial diffusion assay; format: functional; settings: dose 128 µg/ml; in short: as §1
[8] = Hemolytic activity in human erythrocytes at 256 ug/ml measured after 1 hr by absorbance based assay relative to control; format: toxicity, cell-based, Erythrocyte; settings: at 256 µg/mL, read-out: Activity; in short: as §3

| SMILES | Activity (Pseudomonas aeruginosa [1]) [mm] | IC50 at 48 h [2] [µg/mL] | MIC (Escherichia coli) [µg/mL] | MIC (Bacillus subtilis) [µg/mL] | MIC (Pseudomonas aeruginosa [3]) [µg/mL] | MIC [4] [µg/mL] | MIC (Clostridium perfringens) [µg/mL] | MIC (Listeria monocytogenes) [µg/mL] | hemolysis at 1 h, 128 ug/ml [5] [%] | MIC (Campylobacter coli) [µg/mL] | MIC (Enterococcus faecalis) [µg/mL] | MIC (Staphylococcus aureus [6]) [µg/mL] | Activity (Staphylococcus aureus [7]) [mm] | hemolysis at 1 h, 256 ug/ml [8] [%] |
| --- | --- | --- | --- | --- | --- | --- | --- | --- | --- | --- | --- | --- | --- | --- |
| C/C=C(/NC(=O)[C@@H](O)[C@@H](C)CC)C(=O)N[C@@H](CC(C)C)C(=O)N[C@H](CCCN)C(=O)N[C@H](C(=O)N[C@H](C(=O)N[C@H](C(=O)N[C@H](CCCCN)C(=O)N[C@H](C(=O)N[C@H](C(=O)N[C@@H](CCCCN)C(=O)N[C@H](Cc1ccc(O)cc1)C(=O)N[C@@H](CC(C)C)C(=O)N[C@H](CO)C(C)C)C(C)C)C(C)C)C(C)C)C(C)C)[C@@H](C)CC | 12 | 25.7 (≈ 16.4 µM) | 32 | 2 | 2 | > 128 | 4 | 1 | 1.65 | 16 | 16 | 4 | 11 |  |
| CC[C@H](C)[C@H](O)C(=O)N[C@@H](C)C(=O)N[C@@H](CC(C)C)C(=O)N[C@H](CCCN)C(=O)N[C@H](C(=O)N[C@H](C(=O)N[C@H](C(=O)N[C@H](CCCCN)C(=O)N[C@H](C(=O)N[C@H](C(=O)N[C@@H](CCCCN)C(=O)N[C@H](Cc1ccc(O)cc1)C(=O)N[C@@H](CC(C)C)C(=O)N[C@H](CO)C(C)C)C(C)C)C(C)C)C(C)C)[C@@H](C)CC)[C@@H](C)CC | 12 | 13.5 (≈ 8.59 µM) | 64 | 2 | 1 | > 128 | 2 | 1 |  | 8 | 4 | 2 | 11 |  |
| CC[C@H](NC(=O)[C@@H](NC(C)=O)[C@@H](C)CC)C(=O)N[C@@H](CC(C)C)C(=O)N[C@H](CCCN)C(=O)N[C@H](C(=O)N[C@H](C(=O)N[C@H](C(=O)N[C@H](CCCCN)C(=O)N[C@H](C(=O)N[C@H](C(=O)N[C@@H](CCCCN)C(=O)N[C@H](Cc1ccc(O)cc1)C(=O)N[C@@H](CC(C)C)C(=O)N[C@H](CO)C(C)C)C(C)C)C(C)C)C(C)C)[C@@H](C)CC)[C@@H](C)CC | 7 | 17.6 (≈ 10.8 µM) | > 128 | 4 | 2 | > 128 | 2 | 2 | 23.3 | 16 | 32 | 2 | 7 | 38.2 |
| CC[C@H](C)[C@H](O)C(=O)N[C@H](C(=O)N[C@@H](CC(C)C)C(=O)N[C@H](CCCN)C(=O)N[C@H](C(=O)N[C@H](C(=O)N[C@H](C(=O)N[C@H](CCCCN)C(=O)N[C@H](C(=O)N[C@H](C(=O)N[C@@H](CCCCN)C(=O)N[C@H](Cc1ccc(O)cc1)C(=O)N[C@@H](CC(C)C)C(=O)N[C@H](CO)C(C)C)C(C)C)C(C)C)C(C)C)[C@@H](C)CC)[C@@H](C)CC)[C@@H](C)O | 12 | 32.2 (≈ 20.1 µM) | 32 | 1 | 2 | > 128 | 4 | 4 | 1.2 | 16 | 16 | 2 | 11 | 4.9 |
| CC[C@H](NC(=O)[C@@H](O)[C@@H](C)CC)C(=O)N[C@@H](CC(C)C)C(=O)N[C@H](CCCN)C(=O)N[C@H](C(=O)N[C@H](C(=O)N[C@H](C(=O)N[C@H](CCCCN)C(=O)N[C@H](C(=O)N[C@H](C(=O)N[C@@H](CCCCN)C(=O)N[C@H](Cc1ccc(O)cc1)C(=O)N[C@@H](CC(C)C)C(=O)N[C@H](C(N)=O)C(C)C)C(C)C)C(C)C)C(C)C)[C@@H](C)CC)[C@@H](C)CC | 7 | 11.3 (≈ 7.07 µM) | > 128 | 2 | 2 | > 128 | 8 | 2 | 23.3 | 16 | 64 | 2 | 7 | 38.2 |
| CC[C@H](C)[C@H](O)C(=O)N[C@H](C(=O)N[C@@H](CC(C)C)C(=O)N[C@H](CCCN)C(=O)N[C@H](C(=O)N[C@H](C(=O)N[C@H](C(=O)N[C@H](CCCCN)C(=O)N[C@H](C(=O)N[C@H](C(=O)N[C@@H](CCCCN)C(=O)N[C@H](Cc1ccc(O)cc1)C(=O)N[C@@H](CC(C)C)C(=O)N[C@H](CO)C(C)C)C(C)C)C(C)C)C(C)C)[C@@H](C)CC)[C@@H](C)CC)C(C)C | 7 | 8.3 (≈ 5.19 µM) | > 128 | 1 | 1 | > 128 | 4 | 1 | 53.1 | 8 | 4 | 1 | 7 | 84 |
| C/C=C(/NC(=O)[C@@H](O)[C@@H](C)CC)C(=O)N[C@@H](CC(C)C)C(=O)N[C@H](CCCN)C(=O)N[C@H](C(=O)N[C@H](C(=O)N[C@H](C(=O)N[C@H](CCCCN)C(=O)N[C@H](C(=O)N[C@H](C(=O)N[C@@H](CCCCN)C(=O)N[C@H](Cc1ccc(O)cc1)C(=O)N[C@@H](CC(C)C)C(=O)N[C@H](CO)C(C)C)C(C)C)[C@@H](C)CC)C(C)C)[C@@H](C)CC)[C@@H](C)CC | 12 | 6.5 (≈ 4.07 µM) | 32 | 0.5 | 1 | 64 | 2 | 1 | 55 | 8 | 2 | 2 | 11 | 89.9 |
| CC[C@H](C)[C@H](O)C(=O)N[C@@H](CO)C(=O)N[C@@H](CC(C)C)C(=O)N[C@H](CCCN)C(=O)N[C@H](C(=O)N[C@H](C(=O)N[C@H](C(=O)N[C@H](CCCCN)C(=O)N[C@H](C(=O)N[C@H](C(=O)N[C@@H](CCCCN)C(=O)N[C@H](Cc1ccc(O)cc1)C(=O)N[C@@H](CC(C)C)C(=O)N[C@H](CO)C(C)C)C(C)C)C(C)C)C(C)C)[C@@H](C)CC)[C@@H](C)CC | 12 | 42.2 (≈ 26.6 µM) | 32 | 2 | 4 | > 128 | 8 | 1 | 1.2 | 32 | > 128 | 8 | 11 | 4.9 |
